Results collected from several papers.
Compare with care: the assays were run in different laboratories.

SMILES | assay | test system | conditions | kinetic solubility
CCc1cnc2c(c1)[C@@H](N1CCOc3c(cc(Cn4ccnc4)cc3-c3cn(C)nc3C(F)(F)F)C1=O)CCC2 | – | PBS | 1 h, pH 7.4 | 74 µM
Cc1cc(Nc2ccc(S(F)(F)(F)(F)F)cc2)n2ccnc2n1 | – | PBS | pH 6.5 | 8.9 µM
O=C(O)CN(CCCc1ccccc1)CC(=O)N[C@@H](Cc1c[nH]cn1)C(=O)NCc1ccccc1 | – | PBS | 24 h, pH 7.4 | 179 µM
CC(=O)Nc1cc(Nc2cc(NC3CC3)n3ncc(C#N)c3n2)ccc1N(C)C[C@@H]1CCCN1 | shake flask | PBS | 24 h, pH 7.4, 22 °C | 68 µg/mL
COC(=O)[C@H](Cc1c[nH]cn1)NC(=O)CN(CC(=O)O)Cc1ccccc1 | – | PBS | 24 h, pH 7.4 | 154 µM
CCOC(=O)NS(=O)(=O)c1sc(CC(C)C)cc1-c1ccc2c(c1)CN(C(C)=O)C2 | – | aqueous buffer | pH 7.4, 37 °C | 35 µM
CCC(=O)Nc1cc(Nc2cc(NC3CC3)n3ncc(C#N)c3n2)ccc1N1CCC[C@@H](NC)C1 | shake flask | PBS | 24 h, pH 7.4, 22 °C | 65 µg/mL
CC[C@H](NC(=O)[C@H](CS(=O)(=O)CC1CC1)N[C@@H](c1ccc(F)cc1)C(F)(F)F)C(=O)C(=O)NC1CC1 | – | PBS | pH 7.4 | 223 µM
CN[C@@H]1CCN(c2ccc(Nc3cc(NC4CC4)n4ncc(C#N)c4n3)cc2NC(C)=O)C1 | shake flask | PBS | 24 h, pH 7.4, 22 °C | 64 µg/mL
CCCCOC(=O)NS(=O)(=O)c1sc(CC(C)C)cc1-c1ccc2c(c1)CCN(C(C)=O)C2 | – | aqueous buffer | pH 7.4, 37 °C | 45 µM
CN[C@@H]1CCCN(c2ccc(Nc3cc(NC4CC4)n4ncc(C#N)c4n3)cc2NC(C)=O)C1 | shake flask | PBS | 24 h, pH 7.4, 22 °C | 52 µg/mL
O=C(O)CN(CCCc1ccccc1)CC(=O)N[C@H](CO)Cc1c[nH]cn1 | – | PBS | 24 h, pH 7.4 | 180 µM
CCOC(=O)NS(=O)(=O)c1sc(CC(C)C)cc1-c1ccc2c(c1)CN(C)C(=O)C2 | – | aqueous buffer | pH 7.4, 37 °C | 61 µM
CC(=O)Nc1cc(Nc2cc(NC3CC3)n3ncc(C#N)c3n2)ccc1N(C)C1COC1 | shake flask | PBS | 24 h, pH 7.4, 22 °C | 0.9 µg/mL
O=C1CCC(N2C(=O)c3cccc(NCCCCNC(=O)c4cccc(C#Cc5cc(NC(=O)Nc6ccnc(Cl)c6)ccn5)c4)c3C2=O)C(=O)N1 (stereo not drawn) | – | PBS | 24 h, pH 7.4 | < 1.56 µM
COC(=O)[C@H](Cc1c[nH]cn1)NC(=O)CN(CCCc1ccccc1)CC(=O)O | – | PBS | 24 h, pH 7.4 | 199 µM
Cc1cc(Nc2ccc(C(F)(F)F)cc2)c2ccccc2n1 | – | simulated gastric fluid | pH 2, acidic | > 330 µM
COc1ccn2c(Nc3ccccc3F)c(-c3ccncn3)nc2c1 | – | aqueous buffer | 24 h | 163 µM
CCOC(=O)NS(=O)(=O)c1sc(CC(C)C)cc1-c1ccc2c(c1)CN(C(=O)OCC)C2 | – | aqueous buffer | pH 7.4, 37 °C | 58 µM
CC(=O)Nc1cc(Nc2cc(NC3CC3)n3ncc(C#N)c3n2)ccc1N1CCNCC1 | shake flask | PBS | 24 h, pH 7.4, 22 °C | 52 µg/mL
COC(=O)CN(CCCc1ccccc1)CC(=O)N[C@@H](Cc1c[nH]cn1)c1nc(C)no1 | – | PBS | 24 h, pH 7.4 | 172 µM
